SMILES strings stand for the structures.

Data set [1] has as its target T1, ABCG2 (Homo sapiens, UniProt Q9UNQ0).
T1 sequence (Q9UNQ0 whole entry): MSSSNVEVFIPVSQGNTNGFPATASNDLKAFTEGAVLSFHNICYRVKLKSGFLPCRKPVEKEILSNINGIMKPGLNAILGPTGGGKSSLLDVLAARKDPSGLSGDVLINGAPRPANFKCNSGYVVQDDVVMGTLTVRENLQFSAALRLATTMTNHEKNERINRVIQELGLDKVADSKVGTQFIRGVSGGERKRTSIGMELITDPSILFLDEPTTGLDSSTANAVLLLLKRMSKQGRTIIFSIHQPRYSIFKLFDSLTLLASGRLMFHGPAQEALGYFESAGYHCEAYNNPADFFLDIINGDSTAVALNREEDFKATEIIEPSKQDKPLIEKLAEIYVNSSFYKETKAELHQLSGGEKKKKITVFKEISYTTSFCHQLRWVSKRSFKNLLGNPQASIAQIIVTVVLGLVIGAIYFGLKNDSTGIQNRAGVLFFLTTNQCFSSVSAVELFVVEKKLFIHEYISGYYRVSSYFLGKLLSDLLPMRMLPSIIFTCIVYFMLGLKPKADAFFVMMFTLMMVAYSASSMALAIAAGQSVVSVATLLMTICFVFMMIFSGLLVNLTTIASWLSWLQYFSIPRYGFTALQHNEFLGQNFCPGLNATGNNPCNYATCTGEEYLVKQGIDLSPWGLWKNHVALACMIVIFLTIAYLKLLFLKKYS
The data set can be described thus: Inhibition of ABCG2 (unknown origin) expressed in MDCK-II cells assessed as reduction in pheophorbide A efflux measured after 2 hrs by flow cytometry relative to Ko143. It counts as cell-based. The note with it: MDCK-II cells expressing ABCG2, probe pheophorbide A, read-out: Imax. In short, it runs like this:
(§1)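 Pheophorbide A accumulation in MDCK II BCRP cells, about 45,000 cells/well in Krebs-HEPES buffer pH 7.4. Compound dilutions were prepared at 0.316–100 µM, and 20 µL of 5 µM pheophorbide A was added. Incubated 2 h at 37 °C, 5% CO2. Fluorescence read by flow cytometry (ex 488 nm, em 695/50 nm). IC50 and Imax are mean ± SEM of at least three independent experiments.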

The target of data set [2] is T2, Broad substrate specificity ATP-binding cassette transporter ABCG2 (Homo sapiens, UniProt Q9UNQ0).
T2 sequence (Q9UNQ0 whole entry): T1 sequence (Q9UNQ0 whole entry)
The experiment in a line: Inhibition of ABCG2 (unknown origin) expressed in MDCK-II cells assessed as reduction in pheophorbide A efflux measured after 2 hrs by flow cytometry. Format: cell-based. In short, it runs like this: as §1

Data set [3] can be described thus: Cytotoxicity against wild-type MDCK-II cells assessed as reduction in cell viability measured after 72 hrs by MTT assay. Format: cell-based, Canis lupus familiaris. The note with it: dog. The method, boiled down: (§2)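 MTT cell viability. Compound dilution series prepared in culture medium at 3.16 µM to 1 mM (dilution stock; added 20 µL to 180 µL cells). Seeding per well: MDCK II and MDCK II BCRP 2000, A2780 and A2780/ADR 8000, H69AR 20,000. Incubated 72 h, 37 °C, 5% CO2. MTT 5 mg/mL added for 60 min, formazan dissolved in DMSO, absorbance 570 nm (690 nm background). Medium = 100%, 10% DMSO = 0% viability. GI50 by four-parameter logistic fit. Mean ± SEM of at least three independent experiments.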

Data set [4] can be described thus: Cytotoxicity against ABCG2 overexpressing MDCK-II cells assessed as reduction in cell viability measured after 72 hrs by MTT assay. Format: ADME, cell-based, Canis lupus familiaris. The conditions noted are these: dog. In short, it runs like this:
as §2

The target in the next data set is ABCB1 (Homo sapiens, UniProt P08183). The experiment in a line: Inhibition of ABCB1 (unknown origin) expressed in human A2780 ADR cells assessed as reduction in calcein AM efflux at 10 uM preincubated for 30 mins followed by calcein AM addition and measured at 60 secs interval for 1 hr by fluorescence assay relative to control. Format: cell-based. The note with it: A2780 ADR cells expressing ABCB1, probe calcein AM, time 90 min. The method, boiled down: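 Calcein AM accumulation in A2780/ADR cells (30,000/well, Krebs-HEPES buffer pH 7.4). Cells preincubated with compound 30 min at 37 °C, 5% CO2. Screening at 10 µM.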
Sequence of ABCB1 (P08183 whole entry): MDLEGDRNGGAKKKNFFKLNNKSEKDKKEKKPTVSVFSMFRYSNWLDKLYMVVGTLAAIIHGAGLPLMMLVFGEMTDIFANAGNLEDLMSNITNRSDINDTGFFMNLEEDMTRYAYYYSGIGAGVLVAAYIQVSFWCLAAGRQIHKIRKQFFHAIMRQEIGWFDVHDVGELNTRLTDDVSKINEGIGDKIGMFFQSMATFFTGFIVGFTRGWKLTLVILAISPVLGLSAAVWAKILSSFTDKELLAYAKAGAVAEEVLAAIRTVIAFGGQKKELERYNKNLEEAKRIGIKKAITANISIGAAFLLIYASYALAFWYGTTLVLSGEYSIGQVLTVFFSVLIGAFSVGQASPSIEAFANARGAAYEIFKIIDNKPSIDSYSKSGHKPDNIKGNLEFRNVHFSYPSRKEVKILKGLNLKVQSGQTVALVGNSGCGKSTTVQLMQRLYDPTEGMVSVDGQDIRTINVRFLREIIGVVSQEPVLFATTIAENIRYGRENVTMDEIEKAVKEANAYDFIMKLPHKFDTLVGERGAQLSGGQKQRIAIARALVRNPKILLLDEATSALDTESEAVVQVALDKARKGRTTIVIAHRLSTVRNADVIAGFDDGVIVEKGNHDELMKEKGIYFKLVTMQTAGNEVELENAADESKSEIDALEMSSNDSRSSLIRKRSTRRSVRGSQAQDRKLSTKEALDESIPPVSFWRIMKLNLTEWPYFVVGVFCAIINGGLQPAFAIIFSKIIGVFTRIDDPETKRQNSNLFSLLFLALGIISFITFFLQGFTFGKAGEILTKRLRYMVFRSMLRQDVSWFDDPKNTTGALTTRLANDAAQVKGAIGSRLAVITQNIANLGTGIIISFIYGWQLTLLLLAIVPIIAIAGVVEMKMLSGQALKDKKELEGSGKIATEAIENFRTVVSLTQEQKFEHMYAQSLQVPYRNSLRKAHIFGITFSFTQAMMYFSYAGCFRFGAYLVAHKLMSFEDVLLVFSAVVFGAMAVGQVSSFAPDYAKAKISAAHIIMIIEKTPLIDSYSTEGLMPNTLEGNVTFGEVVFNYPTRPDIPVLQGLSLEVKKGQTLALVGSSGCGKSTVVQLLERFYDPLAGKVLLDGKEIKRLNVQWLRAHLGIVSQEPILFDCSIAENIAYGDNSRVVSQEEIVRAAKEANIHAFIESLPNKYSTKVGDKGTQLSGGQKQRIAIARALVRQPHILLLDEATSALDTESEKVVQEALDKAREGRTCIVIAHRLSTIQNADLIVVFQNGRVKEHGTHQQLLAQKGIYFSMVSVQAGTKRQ

Data set [5] deals with ATP-dependent translocase ABCB1 (Homo sapiens, UniProt P08183). The experiment in a line: Inhibition of ABCB1 (unknown origin) expressed in human A2780 ADR cells assessed as reduction in calcein AM efflux preincubated for 30 mins followed by calcein AM addition and measured at 60 secs interval for 1 hr by fluorescence assay. It counts as cell-based. The method, boiled down: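 Calcein AM accumulation in A2780/ADR cells (30,000/well, Krebs-HEPES buffer pH 7.4). Cells preincubated with compound 30 min at 37 °C, 5% CO2. Then 20 µL of 3.125 µM calcein AM added. Fluorescence (ex 485/em 520 nm) read every 60 s for 1 h. […] Screening at 10 µM.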
Sequence of ATP-dependent translocase ABCB1 (P08183 whole entry): as above

Data set [6] has as its system ABCG2. The experiment in a line: Therapeutic index, ratio of GI50 for cytotoxicity against ABCG2 overexpressing MDCK-II cells to IC50 for inhibition of ABCG2 (unknown origin) expressed in MDCK-II cells. The note with it: dog.

For `Cc1cc(Nc2ccc(C#N)cc2)nc(-c2ccccc2)n1`, the Emax at 2 h at ABCG2 [1] is 87%. In addition, the IC50 in data set [2] is 0.189 µM.
With `CNc1cc(Nc2ccc(C#N)cc2)nc(-c2ccccc2)n1`, the values for the GI50 at 72 h in data set [3] and in data set [4] were 34.1 µM and 25 µM, respectively. Further, the inhibition at 1 h, 10 µM at ABCB1 is over 20%. The IC50 in data set [5] (read-out: IC50) was 25.9 µM; in data set [2], 0.141 µM. In addition, at ABCG2 [1], the Emax at 2 h was found to be 68%. In the data set with ABCG2 [6], the selectivity ratio was determined as 180.
`N#Cc1ccc(Nc2cc(NCc3ccccn3)nc(-c3ccccc3)n2)cc1`: the GI50 at 72 h was determined as 9.44 µM in data set [3] and 8.56 µM in data set [4]. Also, on ABCB1, the inhibition at 1 h, 10 µM was over 20%. In addition, the IC50 in data set [5] (read-out: IC50) is 3.4 µM; in data set [2], 0.21 µM. Further, the Emax at 2 h on ABCG2 [1] came to 88%. For the same compound, in the data set on ABCG2 [6], the selectivity ratio came out at 40.8.
On to `N#Cc1ccc(Nc2cc(NCCCCc3ccccc3)nc(-c3ccccc3)n2)cc1`, for which the values for the GI50 at 72 h in data set [3] and in data set [4] were 10.6 µM and 9.48 µM, respectively. The IC50 entry in data set [5] (a2780 adr) is “Not Active”; in data set [2], 0.147 µM. For the same compound, the Emax at 2 h on ABCG2 [1] came out at 61%. For the same compound, in the data set with ABCG2 [6], the selectivity ratio worked out at 65.
As for `N#Cc1ccc(Nc2cc(Nc3ccc(C#N)cc3)nc(-c3ccccc3)n2)cc1`, the values for the GI50 at 72 h in data set [3] and in data set [4] were 7.09 µM and 7.78 µM, respectively. Also, at ABCB1, the inhibition at 1 h, 10 µM is over 20%. Besides, the results for the IC50 in data set [5] (read-out: IC50) and in data set [2] were 6.75 µM and 0.133 µM, respectively. Also, the Emax at 2 h on ABCG2 [1] amounted to 60%. Also, the selectivity ratio in the data set with ABCG2 [6] stood at 58.7.
For the compound `N#Cc1ccc(Nc2cc(Nc3ccccc3)nc(-c3ccccc3)n2)cc1`, the GI50 at 72 h in data set [3] stood at 4.95 µM; in data set [4] it was 4.05 µM. Also, the inhibition at 1 h, 10 µM at ABCB1 was over 20%. The IC50 in data set [5] (read-out: IC50) is 5.38 µM; in data set [2] it was 0.169 µM. For the same compound, on ABCG2 [1], the Emax at 2 h was determined as 84%. The selectivity ratio in the data set with ABCG2 [6] turned out to be 24.
On to `N#Cc1ccc(Nc2cc(-c3ccccc3)nc(-c3ccccc3)n2)cc1`, for which the values for the GI50 at 72 h in data set [3] and in data set [4] were 25.1 µM and 21.9 µM, respectively. In addition, the IC50 entry in data set [5] (a2780 adr) was “Not Active”; in data set [2], 4.41 µM. Moreover, on ABCG2 [1], the Emax at 2 h is 100%. For the same compound, the selectivity ratio with ABCG2 [6] stood at 4.96.
For the compound `CCCCNc1cc(Nc2ccc(C#N)cc2)nc(-c2ccccc2)n1`, the figures for the GI50 at 72 h in data set [3] and in data set [4] were 8.32 µM and 6.08 µM, respectively. The inhibition at 1 h, 10 µM at ABCB1 was over 20%. The values for the IC50 in data set [5] (read-out: IC50) and in data set [2] were 6.62 µM and 0.5 µM, respectively. In addition, the Emax at 2 h on ABCG2 [1] stood at 73%. In the data set on ABCG2 [6], the selectivity ratio was found to be 12.2.
Consider `N#Cc1ccc(Nc2cc(NCCCc3ccccc3)nc(-c3ccccc3)n2)cc1`, for which the figures for the GI50 at 72 h in data set [3] and in data set [4] were 5.03 µM and 3.64 µM, respectively. Moreover, the figures for the IC50 result in data set [5] (a2780 adr) and in data set [2] were “Not Active” and 0.096 µM, respectively. In addition, the Emax at 2 h on ABCG2 [1] was found to be 61%. In addition, the selectivity ratio in the data set with ABCG2 [6] came out at 38.4.
For the compound `N#Cc1ccc(Nc2cc(NCc3ccncc3)nc(-c3ccccc3)n2)cc1`, the values for the GI50 at 72 h in data set [3] and in data set [4] were 10.7 µM and 10 µM, respectively. Besides, at ABCB1, the inhibition at 1 h, 10 µM is over 20%. The IC50 in data set [5] (read-out: IC50) was 4.26 µM; in data set [2] it was 0.435 µM. In addition, the Emax at 2 h on ABCG2 [1] was 78%. Besides, the selectivity ratio in the data set with ABCG2 [6] was 23.1.
With `N#Cc1ccc(Nc2ccnc(-c3ccccc3)n2)cc1`, in data set [2], the IC50 was found to be 0.189 µM.
Take `N#Cc1ccc(Nc2cc(NCc3ccccc3)nc(-c3ccccc3)n2)cc1`: the GI50 at 72 h in data set [3] was 4.19 µM; in data set [4], 10.7 µM. Besides, the inhibition at 1 h, 10 µM at ABCB1 is over 20%. The values for the IC50 in data set [5] (read-out: IC50) and in data set [2] were 4.47 µM and 0.283 µM, respectively. The Emax at 2 h at ABCG2 [1] was determined as 99%. For the same compound, the selectivity ratio in the data set on ABCG2 [6] was found to be 38.
Regarding `CCc1c2c(nc3ccc(O)cc13)-c1cc3c(c(=O)n1C2)COC(=O)[C@]3(O)CC` [7-ETHYL-10-HYDROXYCAMPTOTHECIN], in data set [3], the GI50 at 72 h was 0.139 µM.

The record behind these values is ChEMBL document CHEMBL4706664, “Rational drug design of 6-substituted 4-anilino-2-phenylpyrimidines for exploration of novel ABCG2 binding site” (Eur J Med Chem, 2021).
